We go through eight compounds from ChEMBL document CHEMBL5113551, “Fragment-Based Dynamic Combinatorial Chemistry for Identification of Selective α-Glucosidase Inhibitors” (ACS Med Chem Lett, 2022).

Data set [1] is described as follows: Cytotoxicity against human HepG2 cells assessed as reduction in cell viability incubated for 24 hrs by CCK8 assay. The format is toxicity, cell-based.
The species named for data set [2] is Homo sapiens. Description: Mixed type of inhibition of alpha glucosidase (unknown origin) using pNPG as substrate by Lineweaver-Burk plot analysis. In outline:
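Reaction velocity was measured across a range of substrate concentrations at several inhibitor concentrations. The data were plotted as 1/V versus 1/[S] and fitted linearly (Lineweaver–Burk). The quadrant where the lines intersect assigned the inhibition type, and the enzyme Km was derived from the same plot.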

In data set [3] the target is T1, Alpha amylase (Homo sapiens, UniProt P0DUB6).
T1 sequence (P0DUB6 whole entry): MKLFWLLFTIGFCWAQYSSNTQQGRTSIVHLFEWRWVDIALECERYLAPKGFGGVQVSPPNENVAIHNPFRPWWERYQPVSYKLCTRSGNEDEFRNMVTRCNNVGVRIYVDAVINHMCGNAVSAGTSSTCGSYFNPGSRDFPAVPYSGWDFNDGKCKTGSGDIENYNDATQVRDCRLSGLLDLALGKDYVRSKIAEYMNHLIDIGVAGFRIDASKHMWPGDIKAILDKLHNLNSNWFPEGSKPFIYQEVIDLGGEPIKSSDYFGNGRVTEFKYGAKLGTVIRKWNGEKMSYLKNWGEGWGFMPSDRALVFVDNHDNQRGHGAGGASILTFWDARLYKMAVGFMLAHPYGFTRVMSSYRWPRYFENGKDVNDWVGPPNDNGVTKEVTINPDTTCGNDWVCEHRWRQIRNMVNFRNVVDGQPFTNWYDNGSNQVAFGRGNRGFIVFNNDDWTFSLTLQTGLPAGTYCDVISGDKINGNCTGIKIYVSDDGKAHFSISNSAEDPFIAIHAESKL
Description: Inhibition of alpha-amylase (unknown origin).

The nature of data set [4]: Competitive inhibition of alpha glucosidase (unknown origin) using pNPG as substrate by Dixon plot analysis. Further details: species or system Homo sapiens. In outline:
(§1)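 Inhibition kinetics used a slightly modified, previously described method. Reciprocal velocity was plotted against inhibitor concentration at several fixed substrate concentrations (Dixon plot). The competitive constant (Ki) and noncompetitive constant (αKi) were read from this plot.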

The nature of data set [5]: Inhibition of alpha glucosidase (unknown origin). Further details: species or system Homo sapiens.
Data set [6] is filed under the species Homo sapiens. Nature of the data set: Non-competitive inhibition of alpha glucosidase (unknown origin) using pNPG as substrate by Dixon plot analysis. In a few lines: as §1

Some results are limits rather than exact numbers.

Turning to `Cc1ccc2occ(/C=N/NC(=O)c3cc4ccccc4[nH]3)c(=O)c2c1`, the CC50 at 24 h in data set [1] is more than 200 µM. In data set [2], the Km amounted to 930 µM. The IC50 in data set [3] is more than 200 µM; in data set [5], 2.52 µM. The same compound registered an inhibition constant Ki in data set [4] of 1.98 µM. The same compound gave an alphaKi in data set [6] of 2.75 µM.

As for `Cc1ccc(S(=O)(=O)Oc2ccc(/C=N/NC(=O)c3nc4ccccc4[nH]3)cc2)cc1`, the IC50 in data set [3] was more than 200 µM; in data set [5] it was 168 µM.

`Cc1ccc(S(=O)(=O)Oc2ccc(/C=N/NC(=O)Cc3ccccn3)cc2)cc1`: the IC50 in data set [3] and in data set [5] was more than 200 µM each time.

With `Cc1ccc(S(=O)(=O)Oc2ccc(/C=N/NC(=O)c3ccc(O)cc3)cc2)cc1`, the IC50 in data set [3] and in data set [5] was more than 200 µM throughout.

On to `O=C(N/N=C/c1coc2ccc(O)cc2c1=O)c1cc2ccccc2[nH]1`, for which, in data set [1], the CC50 at 24 h is more than 200 µM. Also, the results for the IC50 in data set [3] and in data set [5] were 151.46 µM and 22.6 µM, respectively.

As to `O=C(N/N=C/c1coc2ccccc2c1=O)c1nc2ccccc2[nH]1`, in data set [1], the CC50 at 24 h is more than 200 µM. For the same compound, the results for the IC50 in data set [3] and in data set [5] were more than 200 µM and 32.5 µM, respectively.

For `O=C(N/N=C/c1coc2ccccc2c1=O)c1cc2ccccc2[nH]1`, the CC50 at 24 h in data set [1] was more than 200 µM. Further, the figures for the IC50 in data set [3] and in data set [5] were 128.1 µM and 6.49 µM, respectively.

In data set [5], `C[C@H]1O[C@H](O[C@H]2[C@H](O)[C@@H](O)[C@@H](O[C@H]3[C@H](O)[C@@H](O)C(O)O[C@@H]3CO)O[C@@H]2CO)[C@H](O)[C@@H](O)[C@@H]1N[C@H]1C=C(CO)[C@@H](O)[C@H](O)[C@H]1O` (some centres not stated) [ACARBOSE] came in with an IC50 of 8.06 µM. That is a single-digit micromolar value.
